The target in test [1] is T1, Human immunodeficiency virus type 1 protease (Human immunodeficiency virus 1, UniProt Q72874). In words: Inhibition concentration against HIV-1 protease. The method in brief: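 Purified HIV-1 protease (30 nM) added after 5 min preincubation of 60.8 µM chromophoric HIV substrate III with inhibitor (DMSO, final below 2.5%). Buffer: 50 mM each glycine, sodium acetate, MES and Tris-HCl, 1.0 M NaCl, 1 mM EDTA, 1 mM DTT, pH 5.5, 37 °C. Cleavage rate from absorbance change at 300 nm. IC50 from activity versus log inhibitor concentration.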

Test [2] has as its target T1, Human immunodeficiency virus type 1 protease. Kind of test: Binding affinity against HIV-1 protease. The method in brief:
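Ki from the activity of 20 nM HIV-1 protease across a matrix of substrate (HIV substrate III at 10, 20, 50 and 100 µM) and at least three inhibitor levels: roughly the estimated Ki and 2–4 times it. Tight-binding rate equation fitted by nonlinear regression. Buffer and read-out as in the spectrophotometric cleavage assay.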

In test [3] the target is Human immunodeficiency virus type 1 protease (Human immunodeficiency virus 1) (UniProt Q72874). Particulars: 10 uM.

One may read the IC50 as the concentration that inhibits the measured activity by half. In general, Ki refers to a measure of affinity in units of concentration, obtained from inhibition or displacement. Lower therefore signals higher affinity. In test [1], `O=C1N(Cc2ccccc2)[C@H](CCc2ccccc2)[C@H](O)[C@@H](O)[C@@H](CCc2ccccc2)N1Cc1ccccc1` showed an IC50 of 4000 nM. In test [2], this compound came in with a Ki of 214 nM.

`O=S1(=O)N(Cc2ccccc2)[C@H](CCc2ccccc2)[C@H](O)[C@@H](O)[C@@H](CCc2ccccc2)N1Cc1ccccc1` came in with an IC50 in test [1] of 200 nM. The same compound gave a Ki in test [2] of 14.7 nM.

In turn, `O=C1N(Cc2ccc(CO)cc2)[C@H](COc2ccccc2)[C@H](O)[C@@H](O)[C@@H](COc2ccccc2)N1Cc1ccc(CO)cc1` returned an IC50 in test [1] of 10 nM. The compound also gave a Ki in test [2] of 0.23 nM.

In test [1], `COC(=O)c1ccc(CN2C(=O)N(Cc3ccc(C(=O)OC)cc3)[C@H](COc3ccccc3)[C@H](O)[C@@H](O)[C@H]2COc2ccccc2)cc1` registered an IC50 of 8000 nM.

Turning to `O=C1N(Cc2ccc(CO)cc2)[C@H](Cc2ccccc2)[C@H](O)[C@@H](O)[C@@H](Cc2ccccc2)N1Cc1ccc(CO)cc1` [DMP-323], the IC50 in test [1] came to 15 nM.

Turning to `O=C1N(Cc2ccccc2)[C@H](CCCc2ccccc2)[C@H](O)[C@@H](O)[C@@H](CCCc2ccccc2)N1Cc1ccccc1`, the IC50 in test [1] was found to be 10000 nM. In test [2], this compound yielded a Ki of 570 nM.

In turn, `O=C1N(Cc2ccccc2)[C@H](COc2ccccc2)[C@H](O)[C@@H](O)[C@@H](COc2ccccc2)N1Cc1ccccc1` came in with an IC50 in test [1] of 80 nM.

Broadly, the inhibition is the change of the read-out against control, counted positive when it falls. In the case of `O=C1N(Cc2ccccc2)[C@@H](COc2ccccc2)[C@H](O)[C@@H](O)[C@H](COc2ccccc2)N1Cc1ccccc1`, in test [3], the inhibition worked out at 10%.

As for `O=S1(=O)N(Cc2ccccc2)[C@H](COc2ccccc2)[C@H](O)[C@@H](O)[C@@H](COc2ccccc2)N1Cc1ccccc1`, the IC50 in test [1] is 200 nM. That is a sub-micromolar value.

In test [3], `O=C1N(Cc2ccccc2)[C@@H](COc2ccccc2)[C@@H](O)[C@H](O)[C@H](COc2ccccc2)N1Cc1ccccc1` displayed an inhibition of 15%.

Take `O=C1N(Cc2ccccc2)[C@H](COc2ccccc2)[C@@H](O)[C@H](O)[C@@H](COc2ccccc2)N1Cc1ccccc1`: the inhibition in test [3] turned out to be 0%.

The values are drawn from ChEMBL document CHEMBL1129971, “Cyclic HIV-1 protease inhibitors derived from mannitol: synthesis, inhibitory potencies, and computational predictions of binding affinities” (J Med Chem, 1997).
